Pf Dd2 inh – P. falciparum Dd2 growth inhibitors, primary screen, SYBR Green fluorescence, single dose replicates; 72 h; stronger effect = lower value; activity change, % at 10 µM; 2.3% of 94,000 active; in the data active = activity change below about -80%; inconclusive = no clear call, values can overlap the other calls
T cruzi growth-1 – T. cruzi intracellular proliferation inhibitors, primary screen, cell-based, beta-gal Tulahuen parasites, NIH3T3 host, luminescence; T. cruzi beta-gal in NIH3T3, GalScreen luminescence, 90 h; inhibition, % at 8.34 µM; 5.9% of 77,000 active;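 active = mean inhibition above about 93%, with at least 55% of replicates each passing it, limit read from the data, passing the limit was not always enough; inconclusive = only one of those two conditions holds; inactive = neither condition holds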
IDH1 R132H inh – inhibitors of IDH1 R132H reductase, primary screen, biochemical, plate reader, single point. diaphorase/resazurin fluorescence, 60 min. Isocitrate dehydrogenase [NADP] cytoplasmic (Homo sapiens), O75874. 0.18% of 70,000 active. inhibition, % at 10 µM. AID 624101, 2012; in the data active = inhibition above about 34%; inconclusive = no clear call, values can overlap the other calls; inactive = below about 11%
GASC1 inh – inhibitors of GASC-1 (KDM4C) histone demethylase, primary screen, biochemical, single concentration HTS; Lysine-specific demethylase 4C (Homo sapiens), Q9H3R0; GST-KDM4C 2-372, H3K9me3 peptide, LANCE TR-FRET; inhibition, % at 12.5 µM; 0.15% of 96,000 active;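 active = mean replicate inhibition above about 25%, with at least 55% of replicates also reaching it, limit read from the data, passing the limit was not always enough; inconclusive = only one of those two conditions met; inactive = neither condition met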
Target sequence (Q9H3R0 2-372 limits assumed): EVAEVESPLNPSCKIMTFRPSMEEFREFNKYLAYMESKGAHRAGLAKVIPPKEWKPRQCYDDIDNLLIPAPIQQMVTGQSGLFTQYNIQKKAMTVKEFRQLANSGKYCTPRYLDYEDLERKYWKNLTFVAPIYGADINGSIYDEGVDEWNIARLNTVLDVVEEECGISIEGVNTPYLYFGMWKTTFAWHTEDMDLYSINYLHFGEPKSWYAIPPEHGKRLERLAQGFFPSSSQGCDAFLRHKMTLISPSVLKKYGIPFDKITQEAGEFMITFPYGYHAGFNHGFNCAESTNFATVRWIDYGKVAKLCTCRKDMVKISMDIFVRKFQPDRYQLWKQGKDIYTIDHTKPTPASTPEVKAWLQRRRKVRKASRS
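Material: GST-tagged GASC-1 (JMJD2C) catalytic fragment, aa 2-372. Input: enzyme final amount 10 nM. Medium: HEPES buffer, pH 7.5, plus ascorbate. Reagent: H3K9me3 peptide substrate, Fe(II), 2-oxoglutarate. Doses: single dose. Times: reaction 30 min RT, detection step 1 h RT. Measured by: LANCE TR-FRET. Evaluation: Fall in 671/618 emission ratio as inhibition.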
T cruzi growth-2 – T. cruzi intracellular proliferation inhibitors, confirmation, cell-based, NIH3T3 host, beta-gal parasite, luminescence, cherry-pick; shares compounds with T cruzi growth-1; T. cruzi beta-gal in NIH3T3, GalScreen luminescence, 90 h; inhibition, % at 8.35 µM; 72% of 5,600 active;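 active = mean replicate inhibition above about 95% and at least 55% of replicates individually reaching it, limit read from the data; inconclusive = only one of the two criteria is met; inactive = neither criterion is met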
T cruzi growth-3 – inhibitors of intracellular T. cruzi replication, confirmation, NIH3T3 host cells, beta-gal parasites, cherry-pick, set 2; shares compounds with T cruzi growth-1; T. cruzi beta-gal in NIH3T3, GalScreen luminescence, 90 h; inhibition, % at 2.09 µM; 21% of 5,600 active; AID 651740, 2012;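 active = mean inhibition above about 95%, with at least 55% of replicates also reaching it, limit read from the data; inconclusive = meets just one of the two conditions; inactive = meets neither condition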
3T3 cytotox – cytotoxicity in mouse NIH/3T3 fibroblasts, confirmation, cytotoxicity control for T. cruzi proliferation inhibitor project, cell-based, cherry-pick, single point; cytotoxicity (signal decrease), % at 8.35 µM; shares compounds with T cruzi growth-1; 14% of 5,600 active; NIH/3T3 viability, CellTiter-Glo ATP luminescence, 90 h;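 active = mean signal decrease across replicates above about 35% based on untreated-well scatter, with enough replicates individually passing, limit read from the data; inconclusive = no rule stated though some were filed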
3T3 cytotox 2 – NIH/3T3 fibroblast cytotoxicity, confirmation, cytotoxicity control, cell-based, cherry-pick, single point, set 2. 56% of 5,600 active. inhibition, % at 24.9 µM. shares compounds with T cruzi growth-1. NIH/3T3 viability, CellTiter-Glo ATP luminescence, 90 h;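 active = mean loss of cell viability signal at or above a set limit, and enough replicates individually reaching it; inconclusive = meets only the mean limit or only the replicate share; inactive = meets neither condition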
Numbers stand for hits. This is a sample that favours compounds with a hit; in the whole collection about 5.8% have one here.

How did C[C@H](CO)N1C[C@H](C)[C@H](CN(C)C(=O)Nc2ccccc2)Oc2c(NC(=O)Nc3cccc4ccccc34)cccc2C1=O do in these assays?
Pf Dd2 inh: inactive; T cruzi growth-1: 110; IDH1 R132H inh: inactive; GASC1 inh: inactive; T cruzi growth-2: 107; T cruzi growth-3: inactive; 3T3 cytotox: inactive; 3T3 cytotox 2: 41

How did COc1cccc(S(=O)(=O)Nc2ccc3c(c2)[C@@H]2C[C@H](CC(=O)NC4CCCCC4)O[C@@H](CO)[C@@H]2O3)c1 do in these assays?
Pf Dd2 inh: inactive; T cruzi growth-1: inactive; IDH1 R132H inh: inactive; GASC1 inh: inactive

Results for N#C[C@H]1N[C@H](CO)[C@H]1c1ccc(C#CC2CCCC2)cc1 ?
Pf Dd2 inh: inactive; T cruzi growth-1: 101; GASC1 inh: inactive; T cruzi growth-2: 99; T cruzi growth-3: inactive; 3T3 cytotox: inactive; 3T3 cytotox 2: 27

What do the screens show for `CC(C)C#Cc1cnc2c(c1)C(=O)N([C@@H](C)CO)C[C@H](C)[C@H](CN(C)C(=O)Nc1ccc(F)cc1)O2`?
Pf Dd2 inh: inactive; T cruzi growth-1: 102; GASC1 inh: inactive; T cruzi growth-2: inactive; T cruzi growth-3: inactive; 3T3 cytotox: inactive; 3T3 cytotox 2: inconclusive

Results for COc1ccc2c3c(n(C)c2c1)[C@H](CO)NCC31CN(CC2CCOCC2)C1 ?
Pf Dd2 inh: inactive; GASC1 inh: inactive

What do the screens show for `C[C@@H]1CN([C@@H](C)CO)C(=O)c2cccc(NC(=O)c3ccc(-c4nccs4)cc3)c2O[C@@H]1CN(C)Cc1ccc(C(F)(F)F)cc1`?
Pf Dd2 inh: inactive; T cruzi growth-1: inconclusive; IDH1 R132H inh: inactive; GASC1 inh: inactive; T cruzi growth-2: 111; T cruzi growth-3: 102; 3T3 cytotox: inactive; 3T3 cytotox 2: inactive

Results for Cc1noc(C)c1NC(=O)Nc1ccc2c(c1)C(=O)N([C@H](C)CO)C[C@H](C)[C@@H](CN(C)S(=O)(=O)c1ccc(Cl)cc1)OCCCC[C@@H](C)O2 ?
Pf Dd2 inh: inactive; T cruzi growth-1: inactive; IDH1 R132H inh: inactive

What do the screens show for `O=C(Nc1ccccc1)N1CCCCN2[C@H](C1)[C@H](c1ccc(C3=CCCCC3)cc1)[C@@H]2CO`?
Pf Dd2 inh: inactive; T cruzi growth-1: 110.2; GASC1 inh: inactive; T cruzi growth-2: 108.9; T cruzi growth-3: inactive; 3T3 cytotox: inactive; 3T3 cytotox 2: 79.2

What do the screens show for `O=C(C[C@@H]1CC[C@@H]2[C@H](COC[C@H](O)CN2Cc2ccc(Oc3ccccc3)cc2)O1)Nc1nccs1`?
Pf Dd2 inh: inactive; T cruzi growth-1: 133; GASC1 inh: inactive; T cruzi growth-2: 100; T cruzi growth-3: inactive; 3T3 cytotox: inactive; 3T3 cytotox 2: inactive

What do the screens show for `CCCC#Cc1ccc([C@@H]2[C@H](C#N)N(C(=O)C3CCCC3)[C@H]2CO)cc1`?
Pf Dd2 inh: inactive; T cruzi growth-1: 99; GASC1 inh: inactive; T cruzi growth-2: 98; T cruzi growth-3: 106; 3T3 cytotox: inactive; 3T3 cytotox 2: 78

What do the screens show for `COc1cccc(-c2ccc3c(c2)O[C@@H](CN(C)C(=O)C2CCOCC2)[C@@H](C)CN([C@@H](C)CO)S3(=O)=O)c1`?
Pf Dd2 inh: inactive; IDH1 R132H inh: inactive; GASC1 inh: inactive

How did COc1ccc(NC(=O)Nc2cccc3c2O[C@@H](CN(C)Cc2ccc(Cl)c(Cl)c2)[C@H](C)CN([C@@H](C)CO)C3=O)cc1 do in these assays?
Pf Dd2 inh: inactive; T cruzi growth-1: 116; IDH1 R132H inh: inactive; GASC1 inh: inactive; T cruzi growth-2: 99; T cruzi growth-3: 102; 3T3 cytotox: inactive; 3T3 cytotox 2: 53

What do the screens show for `C[C@@H]1CCCCO[C@@H](CN(C)C(=O)Nc2ccc(F)cc2)[C@@H](C)CN([C@H](C)CO)C(=O)c2cc(NC(=O)Nc3cccc4ccccc34)ccc2O1`?
Pf Dd2 inh: inactive; T cruzi growth-1: 103; IDH1 R132H inh: inactive; GASC1 inh: inactive; T cruzi growth-2: inactive; T cruzi growth-3: inactive; 3T3 cytotox: inactive; 3T3 cytotox 2: inactive

Results for COc1ccc(NC(=O)Nc2ccc3c(c2)C(=O)N([C@H](C)CO)C[C@@H](C)[C@H](CN(C)C(=O)Nc2ccc(F)cc2)OCCCC[C@@H](C)O3)cc1 ?
Pf Dd2 inh: inactive; T cruzi growth-1: 112; GASC1 inh: inactive; T cruzi growth-2: 98; T cruzi growth-3: 104; 3T3 cytotox: inactive; 3T3 cytotox 2: inactive

How did Cc1ccccc1-c1ccc([C@H]2[C@@H](CO)N3CCCCN(S(=O)(=O)c4cn(C)cn4)C[C@@H]23)cc1 do in these assays?
Pf Dd2 inh: inactive; T cruzi growth-1: 115; GASC1 inh: inactive; T cruzi growth-2: inactive; T cruzi growth-3: inactive; 3T3 cytotox: inactive; 3T3 cytotox 2: 32

Results for COc1ccc(NC(=O)Nc2ccc3c(c2)C(=O)N([C@H](C)CO)C[C@@H](C)[C@H](CN(C)Cc2ccccc2)OCCCC[C@H](C)O3)cc1 ?
Pf Dd2 inh: inactive; T cruzi growth-1: inactive; IDH1 R132H inh: inactive; GASC1 inh: inactive

How did C[C@@H]1CN([C@H](C)CO)C(=O)Cc2cc(NC(=O)CCN3CCOCC3)ccc2O[C@H]1CN(C)C(=O)Nc1ccc(F)cc1 do in these assays?
Pf Dd2 inh: inactive; T cruzi growth-1: 99; IDH1 R132H inh: inactive; GASC1 inh: inactive; T cruzi growth-2: inactive; T cruzi growth-3: inactive; 3T3 cytotox: inactive; 3T3 cytotox 2: inactive

Results for O=C(O)C[C@@H]1C[C@H]2c3cc(NC(=O)Nc4ccc(C(F)(F)F)cc4)ccc3O[C@H]2[C@@H](CO)O1 ?
Pf Dd2 inh: inactive; T cruzi growth-1: inactive; IDH1 R132H inh: inactive; GASC1 inh: inactive

How did C[C@@H]1CCCCO[C@@H](CN(C)Cc2ccccc2)[C@H](C)CN([C@H](C)CO)C(=O)c2cc(NS(=O)(=O)c3ccc(Cl)cc3)ccc2O1 do in these assays?
Pf Dd2 inh: inactive; T cruzi growth-1: inactive; GASC1 inh: inactive

Results for CC(C)NC(=O)N1C[C@@H]2[C@H](c3ccccc31)[C@H](CO)N2C(=O)c1ccccc1 ?
Pf Dd2 inh: inactive; T cruzi growth-1: inactive; GASC1 inh: inactive

Results for C[C@@H]1CCCCO[C@H](CN(C)Cc2ccccc2)[C@@H](C)CN([C@@H](C)CO)C(=O)c2cc(NC(=O)CCCCCC(=O)Nc3ccccc3N)ccc2O1 ?
Pf Dd2 inh: inactive; T cruzi growth-1: inactive; GASC1 inh: inactive

Results for O=C(c1ccc(F)cc1)N1CC[C@@H]2[C@@H](CO)Nc3ccc(-c4ccccc4F)cc3[C@@H]21 ?
Pf Dd2 inh: inactive; T cruzi growth-1: 110; GASC1 inh: inactive; T cruzi growth-2: 104; T cruzi growth-3: inactive; 3T3 cytotox: inactive; 3T3 cytotox 2: 71

How did C[C@@H]1CCCCO[C@@H](CN(C)CC2CC2)[C@H](C)CN([C@H](C)CO)C(=O)c2cc(NC(=O)Nc3ccc(C(F)(F)F)cc3)ccc2O1 do in these assays?
Pf Dd2 inh: inactive; T cruzi growth-1: inactive; IDH1 R132H inh: inactive; GASC1 inh: inactive

What do the screens show for `C[C@@H]1CN([C@H](C)CO)C(=O)Cc2cc(NS(=O)(=O)c3ccc(Cl)cc3)ccc2O[C@H]1CN(C)Cc1ccc(-c2ccccc2)cc1`?
Pf Dd2 inh: inactive; T cruzi growth-1: inactive; IDH1 R132H inh: inactive; GASC1 inh: inactive
